ChEMBL document CHEMBL4007432, “Discovery and characterization of novel CYP1B1 inhibitors based on heterocyclic chalcones: Overcoming cisplatin resistance in CYP1B1-overexpressing lines” (Eur J Med Chem, 2017)

Assays:
Cytochrome P450 2C9 = Cytochrome P450 2C9 (Homo sapiens, UniProt P11712); experiment: Inhibition of human liver CYP2C9 expressed in Saccharomyces cerevisiae YY7 microsomal membranes using DBF as substrate after 10 mins by fluorescence assay; type: ADME, Microsomal Membrane
Cytochrome P450 1B1 [1] = biological target: T1, Cytochrome P450 1B1 (Homo sapiens, UniProt Q16678); experiment: Inhibition of human liver CYP1B1 expressed in Saccharomyces cerevisiae YY7 microsomal membranes at 5 to 10 uM using 7-ethoxyresorufin as substrate after 10 mins by fluorescence assay
T1 sequence (Q16678 whole entry): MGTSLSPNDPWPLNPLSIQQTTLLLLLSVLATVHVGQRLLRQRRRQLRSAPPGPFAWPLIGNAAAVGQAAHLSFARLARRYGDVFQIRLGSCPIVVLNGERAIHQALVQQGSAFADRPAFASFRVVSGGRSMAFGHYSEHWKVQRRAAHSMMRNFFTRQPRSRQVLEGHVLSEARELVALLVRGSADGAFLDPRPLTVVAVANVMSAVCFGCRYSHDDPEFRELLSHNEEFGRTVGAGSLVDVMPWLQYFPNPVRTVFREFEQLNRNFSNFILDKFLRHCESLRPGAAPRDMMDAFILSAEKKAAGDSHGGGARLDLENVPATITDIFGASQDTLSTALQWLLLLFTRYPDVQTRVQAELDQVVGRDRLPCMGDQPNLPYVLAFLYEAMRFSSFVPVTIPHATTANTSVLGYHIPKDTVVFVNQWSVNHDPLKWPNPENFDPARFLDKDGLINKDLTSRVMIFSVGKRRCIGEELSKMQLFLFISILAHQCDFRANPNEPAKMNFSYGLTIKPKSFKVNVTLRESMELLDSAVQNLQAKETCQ
Outline: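 Single-concentration screen on CYP1B1 yeast microsomes at 5 µM (10 µM per methods), with 7-ER under the regenerating-system endpoint format: 10 min at 37 °C. Percentage inhibition versus a DMSO control; each compound tested twice.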

Cytochrome P450 1A2 = biological target: T2, Cytochrome P450 1A2 (Homo sapiens, UniProt P05177); experiment: Inhibition of human liver CYP1A2 expressed in Saccharomyces cerevisiae YY7 microsomal membranes using CEC as substrate after 10 mins by fluorescence assay; type: ADME, Microsomal Membrane
T2 sequence (P05177 whole entry): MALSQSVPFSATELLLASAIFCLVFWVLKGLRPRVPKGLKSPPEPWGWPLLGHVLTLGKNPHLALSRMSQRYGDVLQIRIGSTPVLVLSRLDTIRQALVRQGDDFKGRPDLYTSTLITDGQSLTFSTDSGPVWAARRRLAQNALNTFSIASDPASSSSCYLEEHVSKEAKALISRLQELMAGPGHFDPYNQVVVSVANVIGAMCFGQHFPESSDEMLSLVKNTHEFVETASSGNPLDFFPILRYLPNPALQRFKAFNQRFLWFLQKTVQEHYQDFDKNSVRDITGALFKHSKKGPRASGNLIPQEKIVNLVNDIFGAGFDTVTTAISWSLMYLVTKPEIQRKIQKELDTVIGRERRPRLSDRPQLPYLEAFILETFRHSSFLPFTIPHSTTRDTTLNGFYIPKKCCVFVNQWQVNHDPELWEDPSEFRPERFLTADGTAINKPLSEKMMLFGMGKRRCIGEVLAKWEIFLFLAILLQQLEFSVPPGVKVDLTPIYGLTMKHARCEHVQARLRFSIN
Outline: (§1)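 Yeast microsomes (YY7 strain carrying human reductase) held 0.5 pmol CYP with an NADP+/glucose-6-phosphate/G6PDH regenerating system in KPi. Fluorogenic substrate per isoform: 7-ER, CEC, EOMCC or DBF. Six serial 1:20 dilutions were tested, DMSO ≤0.5%. Reactions ran 10 min at 37 °C and were stopped with Tris-acetonitrile. Endpoint fluorescence (530/590 nm for resorufin) was fitted by 4-parameter sigmoid. Triplicate, ≥3 experiments.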

Cytochrome P450 3A4 = Cytochrome P450 3A4 (Homo sapiens, UniProt P08684); experiment: Inhibition of human liver CYP3A4 expressed in Saccharomyces cerevisiae YY7 microsomal membranes using DBF as substrate after 10 mins by fluorescence assay; type: ADME, Microsomal Membrane
Cytochrome P450 1A1 = biological target: T3, Cytochrome P450 1A1 (Homo sapiens, UniProt P04798); experiment: Inhibition of human liver CYP1A1 expressed in Saccharomyces cerevisiae YY7 microsomal membranes using 7-ethoxyresorufin as substrate after 10 mins by fluorescence assay; type: ADME, Microsomal Membrane; outline: as §1
T3 sequence (P04798 whole entry): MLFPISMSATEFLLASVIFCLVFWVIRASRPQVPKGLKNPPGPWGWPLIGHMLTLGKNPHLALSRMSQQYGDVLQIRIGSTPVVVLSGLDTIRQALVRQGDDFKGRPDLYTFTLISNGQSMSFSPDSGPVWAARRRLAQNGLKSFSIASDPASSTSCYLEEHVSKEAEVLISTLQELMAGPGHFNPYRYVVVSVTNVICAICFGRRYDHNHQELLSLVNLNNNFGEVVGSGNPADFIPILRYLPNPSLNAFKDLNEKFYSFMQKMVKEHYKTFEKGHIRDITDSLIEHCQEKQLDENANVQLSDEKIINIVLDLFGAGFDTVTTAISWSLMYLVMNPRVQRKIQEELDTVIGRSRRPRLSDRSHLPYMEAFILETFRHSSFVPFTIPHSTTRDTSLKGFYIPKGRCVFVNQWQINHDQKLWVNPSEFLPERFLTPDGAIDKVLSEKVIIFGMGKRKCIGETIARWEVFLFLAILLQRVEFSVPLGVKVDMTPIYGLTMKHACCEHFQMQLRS

Cytochrome P450 1B1 [2] = biological target: T1, Cytochrome P450 1B1; experiment: Inhibition of human liver CYP1B1 expressed in Saccharomyces cerevisiae YY7 microsomal membranes using 7-ethoxyresorufin as substrate after 10 mins by fluorescence assay; outline: as §1
Cytochrome P450 2D6 = Cytochrome P450 2D6 (Homo sapiens, UniProt P10635); experiment: Inhibition of human liver CYP2D6 expressed in Saccharomyces cerevisiae YY7 microsomal membranes using EOMCC as substrate after 10 mins by fluorescence assay; type: ADME, Microsomal Membrane; outline: as §1
Cytochrome P450 2C19 = Cytochrome P450 2C19 (Homo sapiens, UniProt P33261); experiment: Inhibition of human liver CYP2C19 expressed in Saccharomyces cerevisiae YY7 microsomal membranes using DBF as substrate after 10 mins by fluorescence assay; type: ADME, Microsomal Membrane
Sequence of Cytochrome P450 2C19 (P33261 whole entry): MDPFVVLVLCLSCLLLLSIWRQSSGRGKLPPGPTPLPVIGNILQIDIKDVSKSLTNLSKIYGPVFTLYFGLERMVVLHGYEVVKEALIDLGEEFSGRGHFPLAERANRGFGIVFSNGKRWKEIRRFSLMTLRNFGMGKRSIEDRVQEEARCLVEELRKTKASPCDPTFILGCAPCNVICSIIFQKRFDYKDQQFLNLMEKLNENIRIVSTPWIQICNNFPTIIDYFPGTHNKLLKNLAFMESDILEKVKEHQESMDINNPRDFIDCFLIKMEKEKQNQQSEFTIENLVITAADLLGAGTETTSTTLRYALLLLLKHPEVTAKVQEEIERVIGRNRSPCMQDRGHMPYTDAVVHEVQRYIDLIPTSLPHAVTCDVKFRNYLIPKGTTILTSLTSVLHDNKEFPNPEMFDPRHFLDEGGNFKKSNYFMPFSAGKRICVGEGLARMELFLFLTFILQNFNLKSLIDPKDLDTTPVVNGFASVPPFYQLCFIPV

Sequence of Cytochrome P450 2D6 (P10635 whole entry): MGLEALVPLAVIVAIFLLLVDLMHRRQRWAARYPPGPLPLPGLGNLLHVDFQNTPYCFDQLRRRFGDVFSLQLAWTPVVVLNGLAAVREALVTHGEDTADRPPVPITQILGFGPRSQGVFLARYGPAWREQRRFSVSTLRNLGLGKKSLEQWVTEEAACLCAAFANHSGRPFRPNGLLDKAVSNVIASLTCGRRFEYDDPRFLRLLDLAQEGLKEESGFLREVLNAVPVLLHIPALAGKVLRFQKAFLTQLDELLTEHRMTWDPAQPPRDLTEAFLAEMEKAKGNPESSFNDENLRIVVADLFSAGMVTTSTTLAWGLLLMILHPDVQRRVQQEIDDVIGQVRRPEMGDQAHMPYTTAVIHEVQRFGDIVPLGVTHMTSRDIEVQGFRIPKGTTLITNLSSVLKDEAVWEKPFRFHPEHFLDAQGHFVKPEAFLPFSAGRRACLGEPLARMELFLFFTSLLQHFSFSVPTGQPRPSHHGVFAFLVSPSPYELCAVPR
Sequence of Cytochrome P450 2C9 (P11712 whole entry): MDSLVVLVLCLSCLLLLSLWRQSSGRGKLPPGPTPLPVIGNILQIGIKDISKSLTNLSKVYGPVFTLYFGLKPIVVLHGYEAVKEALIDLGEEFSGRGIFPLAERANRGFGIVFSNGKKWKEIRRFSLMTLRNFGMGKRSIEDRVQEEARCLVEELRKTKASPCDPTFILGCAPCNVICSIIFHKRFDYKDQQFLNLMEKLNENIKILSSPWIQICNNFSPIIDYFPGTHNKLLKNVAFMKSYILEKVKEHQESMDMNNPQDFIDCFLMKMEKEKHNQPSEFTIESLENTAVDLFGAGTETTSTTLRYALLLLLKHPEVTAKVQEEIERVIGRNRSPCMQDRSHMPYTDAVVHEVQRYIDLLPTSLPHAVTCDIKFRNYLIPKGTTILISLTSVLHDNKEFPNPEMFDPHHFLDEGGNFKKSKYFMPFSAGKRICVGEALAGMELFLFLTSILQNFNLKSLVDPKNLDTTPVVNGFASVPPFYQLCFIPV
Sequence of Cytochrome P450 3A4 (P08684 whole entry): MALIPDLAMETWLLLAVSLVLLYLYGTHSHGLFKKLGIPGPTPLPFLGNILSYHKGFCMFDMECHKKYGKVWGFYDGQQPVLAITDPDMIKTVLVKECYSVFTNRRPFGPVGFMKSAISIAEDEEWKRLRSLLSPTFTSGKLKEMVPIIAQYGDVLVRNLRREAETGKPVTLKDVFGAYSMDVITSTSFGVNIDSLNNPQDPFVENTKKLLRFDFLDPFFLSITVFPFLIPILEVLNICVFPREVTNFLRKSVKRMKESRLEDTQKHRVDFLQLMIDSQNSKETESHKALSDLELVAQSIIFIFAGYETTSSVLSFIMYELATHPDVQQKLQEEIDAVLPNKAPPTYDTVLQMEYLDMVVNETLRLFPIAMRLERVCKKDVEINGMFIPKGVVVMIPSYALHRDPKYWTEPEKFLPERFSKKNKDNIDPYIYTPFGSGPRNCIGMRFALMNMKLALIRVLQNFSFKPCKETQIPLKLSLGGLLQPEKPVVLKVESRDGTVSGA

Structure (SMILES) | IC50 (Cytochrome P450 2C9) [µM] | inhibition (INH) (Cytochrome P450 1B1 [1]) | IC50 (Cytochrome P450 1A2) [µM] | IC50 (Cytochrome P450 3A4) [µM] | IC50 (Cytochrome P450 1A1) [µM] | IC50 (Cytochrome P450 1B1 [2]) [µM] | IC50 (Cytochrome P450 2D6) [µM] | IC50 (Cytochrome P450 2C19) [µM]
O=C(/C=C/c1cccnc1)c1ccc2ccc3ccccc3c2c1 | > 20 | Active | 1 | 26 | 0.122 | 0.048 | 12 | > 20
COc1ccc(C(=O)/C=C/c2cccnc2)cc1OC |  | Active | 0.705 |  | 3.1 | 0.176 |  | 
COc1ccc(C(=O)/C=C/c2cccnc2)c(OC)c1 | > 20 | Active | 0.432 | 11 | 1.5 | 0.093 | 7.7 | > 20
O=C(/C=C/c1cccnc1)c1cccc(Cl)c1 | > 20 | Active | 0.238 | 12.5 | 3.4 | 0.059 | 10.6 | > 20
COc1ccc(C(=O)/C=C/c2cccnc2)c(OC)c1OC |  | Active | 0.176 |  | 5.3 | 0.137 |  | 
O=C(/C=C/c1cccnc1)c1cc2ccccc2c2ccccc12 |  | Active | 0.669 |  | 0.058 | 0.133 |  | 
O=C(/C=C/c1ccc(Cl)c(Cl)c1)c1cccnc1 | > 20 | Active | 0.624 | 15 | 2 | 0.096 | 10.2 | > 20
O=C(/C=C/c1ccc2c(c1)OCO2)c1cccnc1 | > 20 | Active | 1.5 | 12 | 1.5 | 0.029 | 14 | > 20
O=C(/C=C/c1cccnc1)c1cccc(Br)c1 | > 20 | Active | 0.162 | 14 | 2.6 | 0.064 | 8 | > 20
COc1cccc(C(=O)/C=C/c2cccnc2)c1 |  | Active | 0.48 |  | 3.5 | 0.13 |  | 
O=C(/C=C/c1cccnc1)c1ccc2ccc3cccc4ccc1c2c34 |  | Active | 2.1 |  | 2.2 | 0.162 |  | 
COc1ccc(C(=O)/C=C/c2cccnc2)cc1 |  | Active | 2.4 |  | 3.6 | 0.525 |  | 
COc1cc(OC)cc(C(=O)/C=C/c2cccnc2)c1 |  | Active | 0.306 |  | 0.879 | 0.106 |  | 
COc1ccccc1/C=C/C(=O)c1cccnc1 | > 20 | Active | 0.22 | 1.52 | 4.7 | 0.015 | 1.74 | > 20
COc1ccc(/C=C/C(=O)c2cccnc2)cc1O |  | Active | 1.7 |  | 2.6 | 0.112 |  | 
COc1ccc(/C=C/C(=O)c2cccnc2)cc1OC | > 20 | Active | 0.258 | 53 | 1.4 | 0.019 | 1.1 | > 20
O=C(/C=C/c1ccncc1)c1ccc2ccccc2c1 |  | Active | 0.3 |  | 0.907 | 0.187 |  | 

More lines, in order of falling IC50 (Cytochrome P450 1A2), values ahead:

IC50 (Cytochrome P450 2C9) [µM] | inhibition (INH) (Cytochrome P450 1B1 [1]) | IC50 (Cytochrome P450 1A2) [µM] | IC50 (Cytochrome P450 3A4) [µM] | IC50 (Cytochrome P450 1A1) [µM] | IC50 (Cytochrome P450 1B1 [2]) [µM] | IC50 (Cytochrome P450 2D6) [µM] | IC50 (Cytochrome P450 2C19) [µM] | Structure (SMILES)
> 20 | Active | 4.7 | 11.1 | 31.8 | 0.077 | 8.2 | > 20 | O=C(/C=C/c1ccccc1)c1cccnc1
 | Active | 2.9 |  | 25 | 0.466 |  |  | O=C(/C=C/c1cccc(O)c1)c1cccnc1
 | Active | 2.3 |  | 17 | 0.189 |  |  | O=C(/C=C/c1cccnc1)c1ccc(-c2ccccc2)cc1
 | Active | 0.86 |  | 11.8 | 0.12 |  |  | O=C(/C=C/c1ccc(F)c(F)c1)c1cccnc1
> 20 | Active | 0.752 | 1.28 | 10.5 | 0.032 | 1 | > 20 | COc1cccc(/C=C/C(=O)c2cccnc2)c1
> 20 | Active | 0.636 | 28 | 0.349 | 0.015 | 4.4 | > 20 | O=C(/C=C/c1cccnc1)c1ccc2ccccc2c1
 | Active | 0.515 |  | 0.288 | 0.349 |  |  | COc1cc(/C=C/C(=O)c2cccnc2)cc(OC)c1OC
> 20 | Active | 0.214 | 6 | 0.958 | 0.023 | 1.3 | > 20 | O=C(/C=C/c1cccnc1)c1cccc2ccccc12
> 20 | Active | 0.168 | 11.8 | 0.297 | 0.031 | 8.8 | > 20 | COc1ccc(/C=C/C(=O)c2cccnc2)c(OC)c1OC
